Assay [1] deals with FGM. Kind of assay: Inhibition of importin alpha/beta-mediated nuclear transportation of Alexa555-BSA-NLS in human FGM cell nucleus at 500 uM after 30 mins by fluorescence microscopy. The assay is classed as cell-based.
Assay [2] deals with FGM. Kind of assay: Inhibition of importin alpha/beta-mediated nuclear transportation of Alexa555-GST-M9 in human FGM cell nucleus at 500 uM after 30 mins by fluorescence microscopy. The assay is classed as cell-based. The gist of the method:
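Transportin-dependent import measured the same way in permeabilized FGM cells, with 0.5 μM Alexa555-GST-M9 cargo in place of BSA-NLS. Conditions: 3 mg/ml HeLa cytosol, ATP-regenerating system, 0.2 mM GTP, 1% DMSO, 30 min at 30°C. Positive control was 1 mg/ml WGA. Nuclear cargo fluorescence quantified per nucleus by automated imaging.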

Drawing on ChEMBL document CHEMBL1828601, “Small molecule peptidomimetic inhibitors of importin α/β mediated nuclear transport” (Bioorg Med Chem, 2010), this text covers inhibition for 53 molecules.

SMILES strings stand for the structures. Calls of active or inactive are those of the source. How the calls were made is not given here.

Regarding `NCCCCNC(=O)[C@@H]1CN(C(=O)[C@@H](N)CCc2ccc(Cl)cc2)C[C@H]1C(=O)NCCc1ccc2ccccc2c1`, the inhibition entry in the assay with FGM [1] and with FGM [2] was “inactive” in each case.
Regarding `N[C@@H](CCc1ccc(Cl)cc1)C(=O)N1C[C@@H](C(=O)NCCc2c[nH]cn2)[C@H](C(=O)NCCc2c[nH]c3ccccc23)C1`, the inhibition entry with FGM [1] and in the assay with FGM [2] was “inactive” in each case.
On to `CC[C@H](C)[C@H](NC(=O)c1ccc(NC(=O)[C@@H](N)Cc2ccc(OC)cc2)c(OCc2c[nH]cn2)c1)C(=O)O`, for which the inhibition entry in the assay on FGM [1] and in the assay with FGM [2] was “inactive” in each case.
Consider `CC[C@H](N)C(=O)Nc1ccc(C(=O)N[C@@H](CCc2ccccc2)C(=O)O)cc1OCc1ccc(Cl)cc1`, for which the inhibition result with FGM [1] and with FGM [2] was “Active” in each case.
As to `CC(C)[C@H](N)C(=O)N1C[C@@H](C(=O)NCCc2c[nH]cn2)[C@H](C(=O)NCCc2c[nH]c3ccccc23)C1`, the inhibition result in the assay with FGM [1] and in the assay with FGM [2] was “inactive” each time.
`NCCCCNC(=O)[C@@H]1CN(C(=O)[C@@H](N)Cc2ccccc2)C[C@H]1C(=O)NCCc1ccc2ccccc2c1`: the inhibition entry with FGM [1] and in the assay with FGM [2] was “inactive” throughout.
As for `CC(C)[C@H](N)C(=O)Nc1ccc(C(=O)N[C@@H](CCc2ccccc2)C(=O)O)cc1OCc1ccc(Cl)cc1`, the inhibition entry in the assay on FGM [1] and in the assay with FGM [2] was “inactive” throughout.
Regarding `N[C@@H](Cc1c[nH]cn1)C(=O)Nc1ccc(C(=O)N[C@@H](CCc2ccccc2)C(=O)O)cc1OCc1ccc(Cl)cc1`, the inhibition entry with FGM [1] and in the assay with FGM [2] was “inactive” in each case.
Turning to `CC(C)[C@H](N)C(=O)N1C[C@@H](C(=O)NCCCCN)[C@H](C(=O)NCCc2ccc3ccccc3c2)C1`, the inhibition entry with FGM [1] and with FGM [2] was “inactive” in each case.
Consider `NC(=O)C[C@H](N)C(=O)N1C[C@@H](C(=O)NCCc2c[nH]cn2)[C@H](C(=O)NCCc2c[nH]c3ccccc23)C1`, for which the inhibition entry in the assay with FGM [1] and in the assay with FGM [2] was “inactive” each time.
For the molecule `CC[C@H](C)[C@H](NC(=O)c1ccc(NC(=O)[C@@H](N)Cc2ccc(O)cc2)c(OCc2c[nH]cn2)c1)C(=O)O`, the inhibition result with FGM [1] and in the assay with FGM [2] was “inactive” throughout.
As for `CC[C@H](C)[C@H](NC(=O)c1ccc(NC(=O)[C@@H](N)CC(N)=O)c(OCc2c[nH]cn2)c1)C(=O)O`, the inhibition entry in the assay with FGM [1] and with FGM [2] was “inactive” each time.
Turning to `NCCCCNC(=O)[C@@H]1CN(C(=O)[C@@H](N)Cc2ccc(Cl)cc2)C[C@H]1C(=O)NCCc1ccc2ccccc2c1`, the inhibition entry with FGM [1] and with FGM [2] was “inactive” each time.
Take `NC(=O)C[C@H](N)C(=O)Nc1ccc(C(=O)N[C@@H](CCc2ccccc2)C(=O)O)cc1OCc1ccc(Cl)cc1`: the inhibition result in the assay on FGM [1] and with FGM [2] was “Active” throughout.
Turning to `CSCC[C@H](N)C(=O)Nc1ccc(C(=O)N[C@@H](CCc2ccccc2)C(=O)O)cc1OCc1ccc(Cl)cc1`, the inhibition result in the assay with FGM [1] and in the assay on FGM [2] was “Active” throughout.
As for `CC(C)C[C@H](N)C(=O)N1C[C@@H](C(=O)NCCCCN)[C@H](C(=O)NCCc2ccc3ccccc3c2)C1`, the inhibition entry in the assay on FGM [1] and in the assay on FGM [2] was “inactive” in each case.
For the molecule `NCCCCNC(=O)[C@@H]1CN(C(=O)[C@@H](N)CCc2ccc(O)cc2)C[C@H]1C(=O)NCCc1ccc2ccccc2c1`, the inhibition entry in the assay with FGM [1] and with FGM [2] was “inactive” throughout.
As to `NCCCCNC(=O)[C@@H]1CN(C(=O)[C@@H](N)CC(=O)O)C[C@H]1C(=O)NCCc1ccc2ccccc2c1`, the inhibition entry in the assay with FGM [1] and with FGM [2] was “inactive” in each case.
Take `C[C@@H](O)[C@H](N)C(=O)N1C[C@@H](C(=O)NCCCCN)[C@H](C(=O)NCCc2ccc3ccccc3c2)C1`: the inhibition result in the assay with FGM [1] and in the assay on FGM [2] was “inactive” in each case.
Take `N[C@@H](Cc1ccc(O)cc1)C(=O)Nc1ccc(C(=O)N[C@@H](CCc2ccccc2)C(=O)O)cc1OCc1ccc(Cl)cc1`: the inhibition result in the assay with FGM [1] and in the assay on FGM [2] was “Active” throughout.
Take `CC(C)COc1cc(C(=O)N[C@@H](Cc2ccc3ccccc3c2)C(=O)O)ccc1NC(=O)[C@@H](N)CCc1ccccc1`: the inhibition result in the assay on FGM [1] was “inactive”.
Still for that read-out and setting: next, `N[C@@H](CCc1ccccc1)C(=O)N1C[C@@H](C(=O)NCCc2c[nH]c3ccccc23)[C@H](C(=O)NCCc2c[nH]c3ccccc23)C1`: “inactive”; `COc1ccc(C[C@H](N)C(=O)Nc2ccc(C(=O)N[C@@H](Cc3ccc4ccccc4c3)C(=O)O)cc2OCC(C)C)cc1`: “Active”.
As for `CC(C)COc1cc(C(=O)N[C@@H](Cc2ccc3ccccc3c2)C(=O)O)ccc1NC(=O)[C@@H](N)Cc1c[nH]c2ccccc12`, the inhibition entry with FGM [1] was “inactive”.
Take `C[C@@H](O)[C@H](N)C(=O)N1C[C@@H](C(=O)NCCc2c[nH]c3ccccc23)[C@H](C(=O)NCCc2c[nH]c3ccccc23)C1`: the inhibition entry in the assay on FGM [1] is “inactive”.
On to `CC[C@H](N)C(=O)Nc1ccc(C(=O)N[C@@H](CCc2ccccc2)C(=O)O)cc1OCc1ccccc1`, for which the inhibition entry with FGM [1] is “Active”.
Take `CC(C)[C@H](N)C(=O)N1C[C@@H](C(=O)NCCc2c[nH]c3ccccc23)[C@H](C(=O)NCCc2c[nH]c3ccccc23)C1`: the inhibition entry with FGM [1] was “inactive”.
`N[C@@H](Cc1cnc[nH]1)C(=O)N1C[C@@H](C(=O)NCCc2c[nH]c3ccccc23)[C@H](C(=O)NCCc2c[nH]c3ccccc23)C1`: in the assay with FGM [1], the inhibition result was “inactive”.
With `CC(C)COc1cc(C(=O)N[C@@H](Cc2ccc3ccccc3c2)C(=O)O)ccc1NC(=O)[C@@H](N)CC(=O)O`, the inhibition entry in the assay on FGM [1] is “inactive”.
Take `CC(C)COc1cc(C(=O)N[C@@H](Cc2ccc3ccccc3c2)C(=O)O)ccc1NC(=O)[C@@H](N)C(C)C`: the inhibition entry in the assay on FGM [1] was “inactive”.
The same measure, in the same setting: next, `N[C@@H](CO)C(=O)Nc1ccc(C(=O)N[C@@H](CCc2ccccc2)C(=O)O)cc1OCc1ccccc1`: “Active”; `N[C@@H](Cc1c[nH]c2ccccc12)C(=O)Nc1ccc(C(=O)N[C@@H](CCc2ccccc2)C(=O)O)cc1OCc1ccccc1`: “inactive”.
Still for that read-out and setting: the same measure for `CC(C)COc1cc(C(=O)N[C@@H](Cc2ccc3ccccc3c2)C(=O)O)ccc1NC(=O)[C@@H](N)Cc1ccc(Cl)cc1`: “inactive”; for `CC(C)COc1cc(C(=O)N[C@@H](Cc2ccc3ccccc3c2)C(=O)O)ccc1NC(=O)[C@@H](N)Cc1ccc2ccccc2c1`: “inactive”; for `CC(C)C[C@H](N)C(=O)N1C[C@@H](C(=O)NCCc2c[nH]c3ccccc23)[C@H](C(=O)NCCc2c[nH]c3ccccc23)C1`: “inactive”.
On to `CC(C)[C@H](N)C(=O)Nc1ccc(C(=O)N[C@@H](CCc2ccccc2)C(=O)O)cc1OCc1ccccc1`, for which, in the assay on FGM [1], the inhibition result is “Active”.
Consider `CC(C)COc1cc(C(=O)N[C@@H](Cc2ccc3ccccc3c2)C(=O)O)ccc1NC(=O)[C@@H](N)CC(N)=O`, for which, in the assay on FGM [1], the inhibition entry was “inactive”.
With `N[C@@H](Cc1c[nH]c2ccccc12)C(=O)N1C[C@@H](C(=O)NCCc2c[nH]c3ccccc23)[C@H](C(=O)NCCc2c[nH]c3ccccc23)C1`, the inhibition entry with FGM [1] is “inactive”.
On to `CC(C)COc1cc(C(=O)N[C@@H](Cc2ccc3ccccc3c2)C(=O)O)ccc1NC(=O)[C@@H](N)CC(C)C`, for which the inhibition result in the assay on FGM [1] was “inactive”.
In the case of `CC(C)C[C@H](N)C(=O)Nc1ccc(C(=O)N[C@@H](CCc2ccccc2)C(=O)O)cc1OCc1ccccc1`, the inhibition entry in the assay with FGM [1] is “Active”.
Consider `N[C@@H](CCc1ccc(Cl)cc1)C(=O)N1C[C@@H](C(=O)NCCc2c[nH]c3ccccc23)[C@H](C(=O)NCCc2c[nH]c3ccccc23)C1`, for which, in the assay on FGM [1], the inhibition result is “inactive”.
Turning to `COc1ccc(C[C@H](N)C(=O)Nc2ccc(C(=O)N[C@@H](CCc3ccccc3)C(=O)O)cc2OCc2ccccc2)cc1`, the inhibition entry with FGM [1] was “inactive”.
For the molecule `CC(C)COc1cc(C(=O)N[C@@H](Cc2ccc3ccccc3c2)C(=O)O)ccc1NC(=O)[C@@H](N)Cc1ccccc1`, the inhibition result in the assay on FGM [1] was “Active”.
Consider `NC(=O)C[C@H](N)C(=O)N1C[C@@H](C(=O)NCCc2c[nH]c3ccccc23)[C@H](C(=O)NCCc2c[nH]c3ccccc23)C1`, for which, in the assay on FGM [1], the inhibition entry is “inactive”.
Regarding `N[C@@H](Cc1ccccc1)C(=O)N1C[C@@H](C(=O)NCCc2c[nH]c3ccccc23)[C@H](C(=O)NCCc2c[nH]c3ccccc23)C1`, the inhibition entry in the assay with FGM [1] is “inactive”.
As for `COc1ccc(C[C@H](N)C(=O)N2C[C@@H](C(=O)NCCc3c[nH]c4ccccc34)[C@H](C(=O)NCCc3c[nH]c4ccccc34)C2)cc1`, the inhibition result with FGM [1] is “inactive”.
In the case of `N[C@@H](CCc1ccc(O)cc1)C(=O)N1C[C@@H](C(=O)NCCc2c[nH]c3ccccc23)[C@H](C(=O)NCCc2c[nH]c3ccccc23)C1`, the inhibition entry in the assay on FGM [1] is “inactive”.
With `N[C@@H](Cc1ccc(Cl)cc1)C(=O)N1C[C@@H](C(=O)NCCc2c[nH]c3ccccc23)[C@H](C(=O)NCCc2c[nH]c3ccccc23)C1`, in the assay with FGM [1], the inhibition result is “inactive”.
For `N[C@@H](Cc1ccc2ccccc2c1)C(=O)N1C[C@@H](C(=O)NCCc2c[nH]c3ccccc23)[C@H](C(=O)NCCc2c[nH]c3ccccc23)C1`, the inhibition entry with FGM [1] is “inactive”.
As for `NCCCC[C@H](N)C(=O)N1C[C@@H](C(=O)NCCc2c[nH]c3ccccc23)[C@H](C(=O)NCCc2c[nH]c3ccccc23)C1`, in the assay with FGM [1], the inhibition result is “Active”.
The same measure, in the same setting: next, `CC[C@H](C)[C@H](N)C(=O)Nc1ccc(C(=O)N[C@@H](Cc2ccc3ccccc3c2)C(=O)O)cc1OCC(C)C`: “inactive”; `N[C@@H](Cc1ccc(O)cc1)C(=O)N1C[C@@H](C(=O)NCCc2c[nH]c3ccccc23)[C@H](C(=O)NCCc2c[nH]c3ccccc23)C1`: “inactive”.
Regarding `CC(C)COc1cc(C(=O)N[C@@H](Cc2ccc3ccccc3c2)C(=O)O)ccc1NC(=O)[C@@H](N)Cc1c[nH]cn1`, the inhibition result in the assay with FGM [1] was “inactive”.
